Here are results for 167 variants from the RNAGym collection of RNA variant scans (doi:10.1126/science.aae0568).

Fewer inactive variants are shown than the library holds.

B1: tRNA (parent)
chain: GUUCCGUUGGCGUAAUGGUAACGCGUCUCCCUCCUAAGGAGAAGACUGCGGGUUCGAGUCCCGUACGGAACG

Variants of B1 are the subject of the series. In words: yeast fitness relative to wild type (ratio to wild type); higher = fitter; tRNA-Arg(CCU), competitive growth, 37 C, YPD. The essentials: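 Variants of the tRNA-Arg(CCU) gene, chemically synthesised with a 3% per-site mutation rate at 69 sites, were placed at the native genomic locus in Saccharomyces cerevisiae. The pooled strains were competed in YPD at 37°C for 24 hours in six parallel replicates. Gene amplicons from the start population and from each end population were read by 100-nucleotide paired-end sequencing. Darwinian fitness relative to wild type came from changes in genotype frequencies; genotypes needed ≥ 100 starting reads, and estimates < 0.5 were set to 0.5.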
Turning to U16G A45G G67C, the yeast fitness came to 0.63.

As to G9A U28A A65U, the yeast fitness was at most 0.5.

Consider U13G C29U C33U, for which the yeast fitness came to 0.57.

On to A15U C27A C61G, for which the yeast fitness was at most 0.5.

Consider G10A U47A, for which the yeast fitness came out at 0.815.

For G12C C22U C60U G68C, the yeast fitness is at most 0.5.

Take C29G U32A: the yeast fitness is 0.501.

With U2A C4A G18C U47A C55U, the yeast fitness came to 0.793.

On to C30U C66A, for which the yeast fitness amounted to 0.765.

With G17A C30U G63C A65C, the yeast fitness came out at 0.529.

With G10C A14G C24A, the yeast fitness is at most 0.5.

In the case of U2G U7G A43C A45U C60A, the yeast fitness was at most 0.5.

On to U3A U64C, for which the yeast fitness was determined as 1.01.

Turning to U8C U13A, the yeast fitness was found to be 0.809.

With C5U C34U A65U, the yeast fitness was 0.565.

With G9C G23C A57C, the yeast fitness is at most 0.5.

For A15U C55U, the yeast fitness was found to be 0.672.

Take U13C A42U U47C G51A A70C: the yeast fitness was at most 0.5.

On to U19G C22G C34U, for which the yeast fitness worked out at 0.559.

G44C C62U A69C: the yeast fitness came out at 0.696.

As for G12A A15G A65C A69C, the yeast fitness was at most 0.5.

C11A C24G C34G: the yeast fitness is at most 0.5.

For the variant A21G C34G, the yeast fitness is 0.598.

For G9C G17A U19C G23A C49U C55U, the yeast fitness was at most 0.5.

G38A G50C: the yeast fitness amounted to 0.746.

As for G51C, the yeast fitness was 0.612.

As to G6C U54G, the yeast fitness was found to be 0.587.

For the variant U8C G52C, the yeast fitness is 0.639.

Consider G10C C29U C46A, for which the yeast fitness is at most 0.5.

Take C60A C61G: the yeast fitness is 0.635.

In the case of A15U A45G, the yeast fitness was 0.732.

With G9C U19C G48A, the yeast fitness is 0.901.

With C5U C30U A40U, the yeast fitness worked out at 0.567.

On to C22G C49U C60A, for which the yeast fitness was at most 0.5.

As for C11U A42U C60A A65U, the yeast fitness stood at 0.553.

U3C G9C C30G A43C: the yeast fitness was at most 0.5.

For G12A A15C G39C C46U, the yeast fitness was at most 0.5.

For A36U G52A C60A, the yeast fitness was at most 0.5.

Regarding C29A U64C, the yeast fitness came to 0.632.

In the case of U3A U7A A69U, the yeast fitness is at most 0.5.

In the case of U7A G10A G41C A42U C46A C61G, the yeast fitness was determined as 0.561.

With G10A C27G C33G G41C A65G G68A, the yeast fitness was at most 0.5.

As to C4G A36U C62G, the yeast fitness came to 0.54.

Regarding G6C G68A, the yeast fitness is 0.662.

Regarding C30A C34G A45U, the yeast fitness is at most 0.5.

Turning to G6A G9C A21C C30U A45U, the yeast fitness is at most 0.5.

For the variant U26G A65G, the yeast fitness is 0.971.

Take G10C G12A U28C C61G C66U: the yeast fitness is at most 0.5.

For the variant C24U A36U, the yeast fitness came to 0.592.

Take U3G G18C G44A: the yeast fitness is at most 0.5.

For U3C G9C C46U, the yeast fitness came out at 0.567.

For the variant A20U A36G G38A A40U, the yeast fitness amounted to 0.501.

For the variant G12C C31G C33G U35C, the yeast fitness was 0.515.

Turning to C22U C62U, the yeast fitness amounted to 0.867.

C22U C62G: the yeast fitness came to 0.778.

In the case of A20G A42C U64G, the yeast fitness was at most 0.5.

As for C5A U8C U35C G44A G48C C55G A69U, the yeast fitness is at most 0.5.

As for U8A G18A C30A U32A U35G G67A, the yeast fitness was found to be 0.527.

Regarding C4G A14G A37U G38A A70U, the yeast fitness came out at 0.628.

As for G6C U8C G56A, the yeast fitness was 0.672.

Take G25C G39A C66U: the yeast fitness worked out at 0.504.

Regarding C27A A40C A45U A57U A70U, the yeast fitness was 0.588.

For G25C A70U, the yeast fitness turned out to be 0.867.

Take U2A G18C G23A G25C A37G A43C C55G G68A: the yeast fitness amounted to 0.558.

On to C5A C30G A43C, for which the yeast fitness is at most 0.5.

As for U3C C4U C24U C62U A69U, the yeast fitness was 0.638.

Take G25C C30U: the yeast fitness stood at 0.669.

For G41C A45U G67C, the yeast fitness was 0.607.

For G10C A40U G50A, the yeast fitness is at most 0.5.

On to A20U U59C, for which the yeast fitness is 0.917.

For U3A C27U C55A, the yeast fitness came out at 0.535.

On to U16A U19G C33U A40C G41A A43C C60U C61G, for which the yeast fitness was at most 0.5.

As for U3C G10A C22A C24G U54C, the yeast fitness is at most 0.5.

For C24U U26C G68A, the yeast fitness came to 0.566.

As for A42G C55A, the yeast fitness turned out to be 0.607.

As for C5A U35G G68C, the yeast fitness is at most 0.5.

Take C4G C5A U8C A21C C31A A42G: the yeast fitness is at most 0.5.

Regarding A15U C34G A37G A40C C62U A65U, the yeast fitness is at most 0.5.

As for C5A U47A, the yeast fitness came out at 0.786.

Regarding C5G U26C G44A A69U, the yeast fitness was at most 0.5.

C34G A69U: the yeast fitness was found to be 0.631.

On to G39A C61A, for which the yeast fitness is 0.789.

On to C27A A69C, for which the yeast fitness came to 0.875.

Consider U53C, for which the yeast fitness worked out at 0.875.

For the variant C11A U13A A20U G63A A65U, the yeast fitness is at most 0.5.

C5U A40U A42G: the yeast fitness was at most 0.5.

For the variant G6C U7C A14G A20C A57C, the yeast fitness was at most 0.5.

On to G17A A57C G63A G67A, for which the yeast fitness is at most 0.5.

For the variant C46A C55G C66U A69C, the yeast fitness is at most 0.5.

For the variant G10A G25A G41C A57G, the yeast fitness was at most 0.5.

With A20U A43U G48C C60G, the yeast fitness was at most 0.5.

As for C24G A36C A70C, the yeast fitness was found to be 0.567.

Take G6A U28C: the yeast fitness is 0.898.

Turning to G6A U28G, the yeast fitness amounted to 0.886.

In the case of C5A C60G G67A, the yeast fitness was at most 0.5.

C5U U8A A70C: the yeast fitness stood at 0.583.

As to C62A G63C, the yeast fitness was 0.661.

As for G39C A57C, the yeast fitness was at most 0.5.

As for C24A G58A, the yeast fitness was 0.859.

As to U2G C11U C27G G52C, the yeast fitness is at most 0.5.

With A14G A15U A45U, the yeast fitness was at most 0.5.

For A14C C27G A40U A70U, the yeast fitness is at most 0.5.

Consider A20C G68U, for which the yeast fitness stood at 0.909.

For U8A A70C, the yeast fitness worked out at 0.776.

With A21U C22U C49A G67A, the yeast fitness was at most 0.5.

Take A36C A40G: the yeast fitness came to 0.566.

For the variant C5G A21G U59A A69C A70C, the yeast fitness was at most 0.5.

As to C5G C27U C66U, the yeast fitness was 0.654.

With C31G A37C G50A A65C, the yeast fitness was at most 0.5.

Turning to C11U G58A G63A, the yeast fitness turned out to be 0.74.

On to U3C C34A G44A G52A C55U A70G, for which the yeast fitness is at most 0.5.

Take G23C A57G: the yeast fitness is 0.677.

For C29G U35G, the yeast fitness is at most 0.5.

In the case of G9C A21U C31G A40C C62U U64C, the yeast fitness stood at 0.518.

Turning to C4G G9A U28C G39A, the yeast fitness was at most 0.5.

In the case of U13C U28C G48A C61G A69C, the yeast fitness is at most 0.5.

Take A14U C22U: the yeast fitness was 0.54.

For A20G G39U A40C, the yeast fitness is at most 0.5.

Regarding C29G A70C, the yeast fitness worked out at 0.76.

Turning to A36G G58C, the yeast fitness turned out to be 0.943.

Consider U2A C11A A14G C29U A65C, for which the yeast fitness was 0.568.

Turning to A40C A57G, the yeast fitness worked out at 0.813.

Take G12A G44A G67C: the yeast fitness amounted to 0.62.

As for G23A U47A G58C, the yeast fitness came to 0.596.

For U19C A42C, the yeast fitness was 1.06.

On to A20C C30G C60A, for which the yeast fitness was at most 0.5.

Take U2G C4A C22U U28G A42U U64C: the yeast fitness was at most 0.5.

With A20G C27A U35C A36G A42U, the yeast fitness was at most 0.5.

With C4U C22A U35A C49G G63C, the yeast fitness is at most 0.5.

As to C29A A36U C61U G67A G68U, the yeast fitness was at most 0.5.

Turning to G18A C30U G41C G50A A65C, the yeast fitness is at most 0.5.

Take U8A C29U G51C C55U: the yeast fitness amounted to 0.526.

With G10C C11U C22G C27G C33G A42C, the yeast fitness was at most 0.5.

For C30G C33G C60G A70G, the yeast fitness amounted to 0.544.

In the case of C24U C61G C66U A69U, the yeast fitness came out at 0.539.

Regarding C31A C61G G67C A70G, the yeast fitness was at most 0.5.

On to C31A A40C U47A U64A, for which the yeast fitness was at most 0.5.

In the case of U19A C34G A43C A70G, the yeast fitness was at most 0.5.

Turning to G9C U13A G25A A40C C66U, the yeast fitness is at most 0.5.

As to U13C G48C, the yeast fitness turned out to be 0.906.

Regarding C22G C31G A69C, the yeast fitness is 0.566.

Consider C33A A37G G39C C55U, for which the yeast fitness is at most 0.5.

With U7A U26C A69U, the yeast fitness was determined as 0.574.

As to C22A C24G A43U C62A, the yeast fitness is at most 0.5.

Consider U13A A15C A45G C55U C61G, for which the yeast fitness is at most 0.5.

On to U19A A21G A43C G51C G68C, for which the yeast fitness was at most 0.5.

Consider G17A A20U C24U, for which the yeast fitness was 0.547.

Consider C60G C66G, for which the yeast fitness came out at 0.576.

For G51A C61A C66A, the yeast fitness is at most 0.5.

In the case of G9C C34A, the yeast fitness was found to be 0.536.

On to G44A U64C, for which the yeast fitness turned out to be 0.935.

Consider A14G G58A A65U, for which the yeast fitness came out at 0.782.

Take G18C C49U A69U: the yeast fitness was at most 0.5.

Consider U2C A37G A40G A45U, for which the yeast fitness is at most 0.5.

Take G17C C22A U28C C66G G67C: the yeast fitness was at most 0.5.

Take A20C C22U C33U C66A: the yeast fitness is at most 0.5.

As to C5U C11G C29G, the yeast fitness is 0.733.

For the variant U8C C11U U16G A21C C31G G39A G56C, the yeast fitness was at most 0.5.

Consider C27G U32A G39A, for which the yeast fitness came out at 0.572.

Regarding A21U C27G C30A, the yeast fitness amounted to 0.514.

As for C4G C11U A14U C30G, the yeast fitness is at most 0.5.

Take A37U U54G: the yeast fitness is at most 0.5.

With C34A G38C A43U G68A, the yeast fitness was at most 0.5.

For G10C C33G A40U, the yeast fitness was 0.579.

Take U16G U53A U59A C66A: the yeast fitness was at most 0.5.

For C4U C66U A70C, the yeast fitness came to 0.83.

Consider C22U C34G G48C, for which the yeast fitness is at most 0.5.
